Reference: ChEMBL document CHEMBL1165943, “Design and synthesis of new anticancer pyrimidines with multiple-kinase inhibitory effect” (Bioorg Med Chem, 2010)

Experiments:
SNB-19 [1] = assay: Cytotoxicity against human SNB19 cells assessed as cell growth at 0.01 uM after 48 hrs by sulforhodamine B assay; assay type: functional; settings: SNB-19, 48 h, read-out: Activity
OVCAR-4 = assay: Cytotoxicity against human OVCAR4 cells assessed as cell growth at 0.001 uM after 48 hrs by sulforhodamine B assay; assay type: functional; settings: OVCAR-4, 48 h, read-out: Activity
NCI-H322M = assay: Cytotoxicity against human NCI-H322M cells assessed as cell growth at 100 nM after 48 hrs by sulforhodamine B assay; assay type: functional; settings: read-out: Activity
LOX IMVI = assay: Cytotoxicity against human LOXIMVI cells assessed as cell growth at 0.01 uM after 48 hrs by sulforhodamine B assay; assay type: functional; settings: read-out: Activity
UACC-62 [2] = assay: Cytotoxicity against human UACC62 cells assessed as cell growth at 1 uM after 48 hrs by sulforhodamine B assay; assay type: functional; settings: UACC-62, 48 h, read-out: Activity
NCI/ADR-RES = assay: Cytotoxicity against human NCI/ADR-RES cells assessed as cell growth at 100 nM after 48 hrs by sulforhodamine B assay; assay type: functional; settings: read-out: Activity
MDA-MB-468 [3] = assay: Cytotoxicity against human MDA-MB-468 cells assessed as cell growth at 1 uM after 48 hrs by sulforhodamine B assay; assay type: functional; settings: MDA-MB-468, 48 h, read-out: Activity
UACC-62 [4] = assay: Cytotoxicity against human UACC62 cells assessed as cell growth at 100 nM after 48 hrs by sulforhodamine B assay; assay type: functional; settings: UACC-62, 48 h, read-out: Activity
NCI-H23 [5] = assay: Cytotoxicity against human NCI-H23 cells assessed as cell growth at 10 uM after 48 hrs by sulforhodamine B assay; assay type: functional; settings: NCI-H23, 48 h, read-out: Activity
SNB-75 [6] = assay: Cytotoxicity against human SNB75 cells assessed as cell growth at 0.001 uM after 48 hrs by sulforhodamine B assay; assay type: functional; settings: SNB-75, 48 h, read-out: Activity
UACC-257 = assay: Cytotoxicity against human UACC257 cells assessed as cell growth at 1 uM after 48 hrs by sulforhodamine B assay; assay type: functional; settings: UACC-257, 48 h, read-out: Activity
HCT-116 = assay: Growth inhibition of human HCT116 cells after 48 hrs by sulforhodamine B assay; assay type: functional, cell-based; settings: HCT-116, 48 h; for CC50: read-out: LC50 (the source's name)
Procedure, shortened: (§1)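 Cells grown in RPMI 1640 with 5% FBS and 2 mM L-glutamine, seeded at 5,000–40,000 cells/well according to doubling time. After 24 h, time-zero plates are TCA-fixed. Five concentrations (10-fold or ½log dilutions, DMSO stocks) are applied for 48 h at 37 °C, 5% CO₂. Cells are TCA-fixed, SRB-stained and read at 515 nm. IC₅₀ is taken from [(Ti−Tz)/(C−Tz)]×100 = 50.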

SF-295 [7] = assay: Cytotoxicity against human SF295 cells assessed as cell growth at 10 uM after 48 hrs by sulforhodamine B assay; assay type: functional; settings: SF-295, 48 h, read-out: Activity
UACC-62 [8] = assay: Cytotoxicity against human UACC62 cells assessed as cell growth at 0.01 uM after 48 hrs by sulforhodamine B assay; assay type: functional; settings: UACC-62, 48 h, read-out: Activity
SF-539 [9] = assay: Cytotoxicity against human SF539 cells assessed as cell growth at 100 nM after 48 hrs by sulforhodamine B assay; assay type: functional; settings: SF-539, 48 h, read-out: Activity
K562 = assay: Cytotoxicity against human K562 cells assessed as cell growth at 100 nM after 48 hrs by sulforhodamine B assay; assay type: functional; settings: K562, 48 h, read-out: Activity
M14 = assay: Growth inhibition of human M14 cells after 48 hrs by sulforhodamine B assay; assay type: functional, cell-based; settings: for CC50: read-out: LC50 (the source's name); procedure, shortened: as §1
OVCAR-3 = assay: Cytotoxicity against human OVCAR-3 cells assessed as cell growth at 0.001 uM after 48 hrs by sulforhodamine B assay; assay type: functional; settings: OVCAR-3, 48 h, read-out: Activity
SF-295 [10] = assay: Cytotoxicity against human SF295 cells assessed as cell growth at 100 nM after 48 hrs by sulforhodamine B assay; assay type: functional; settings: SF-295, 48 h, read-out: Activity
UO-31 [11] = assay: Cytotoxicity against human UO31 cells assessed as cell growth at 100 nM after 48 hrs by sulforhodamine B assay; assay type: functional; settings: UO-31, 48 h, read-out: Activity
T47D = assay: Cytotoxicity against human T47D cells assessed as cell growth at 1 uM after 48 hrs by sulforhodamine B assay; assay type: functional; settings: read-out: Activity
SNB-75 [12] = assay: Cytotoxicity against human SNB75 cells assessed as cell growth at 10 uM after 48 hrs by sulforhodamine B assay; assay type: functional; settings: SNB-75, 48 h, read-out: Activity
MOLT-4 = assay: Growth inhibition of human MOLT4 cells after 48 hrs by sulforhodamine B assay; assay type: functional, cell-based; settings: MOLT-4, 48 h; for CC50: read-out: LC50 (the source's name); procedure, shortened: as §1
SNB-19 [13] = assay: Cytotoxicity against human SNB19 cells assessed as cell growth at 1 uM after 48 hrs by sulforhodamine B assay; assay type: functional; settings: SNB-19, 48 h, read-out: Activity
TK-10 = assay: Cytotoxicity against human TK10 cells assessed as cell growth at 0.01 uM after 48 hrs by sulforhodamine B assay; assay type: functional; settings: TK-10, 48 h, read-out: Activity
UO-31 [14] = assay: Cytotoxicity against human UO31 cells assessed as cell growth at 10 uM after 48 hrs by sulforhodamine B assay; assay type: functional; settings: UO-31, 48 h, read-out: Activity
SF-539 [15] = assay: Cytotoxicity against human SF539 cells assessed as cell growth at 0.001 uM after 48 hrs by sulforhodamine B assay; assay type: functional; settings: SF-539, 48 h, read-out: Activity
SK-MEL-2 = assay: Growth inhibition of human SK-MEL-2 cells after 48 hrs by sulforhodamine B assay; assay type: functional, cell-based; settings: SK-MEL-2, 48 h; for CC50: read-out: LC50 (the source's name); procedure, shortened: as §1
MDA-MB-468 [16] = assay: Cytotoxicity against human MDA-MB-468 cells assessed as cell growth at 100 nM after 48 hrs by sulforhodamine B assay; assay type: functional; settings: MDA-MB-468, 48 h, read-out: Activity
NCI-H23 [17] = assay: Cytotoxicity against human NCI-H23 cells assessed as cell growth at 0.01 uM after 48 hrs by sulforhodamine B assay; assay type: functional; settings: NCI-H23, 48 h, read-out: Activity
OVCAR-8 = assay: Cytotoxicity against human OVCAR8 cells assessed as cell growth at 0.01 uM after 48 hrs by sulforhodamine B assay; assay type: functional; settings: OVCAR-8, 48 h, read-out: Activity
HOP-62 = assay: Cytotoxicity against human HOP62 cells assessed as cell growth at 1 uM after 48 hrs by sulforhodamine B assay; assay type: functional; settings: HOP-62, 48 h, read-out: Activity
BT-549 = assay: Cytotoxicity against human BT549 cells assessed as cell growth at 0.01 uM after 48 hrs by sulforhodamine B assay; assay type: functional; settings: BT-549, 48 h, read-out: Activity
Procedure, shortened: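 Cells grown in RPMI 1640 with 5% FBS and 2 mM L-glutamine, seeded at 5,000–40,000 cells/well by doubling time. Time-zero plates TCA-fixed after 24 h. Five concentrations (10-fold or half-log dilutions from DMSO stock) added; 48 h at 37 °C, 5% CO2. Cold TCA fixation (final 10%, 60 min, 4 °C), 0.4% SRB stain, dye solubilized in 10 mM trizma base, A515.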

## CC(=O)Nc1cccc(-c2ccc(-c3ccnc(NC(=O)Nc4cc(C(F)(F)F)cc(C(F)(F)F)c4)n3)cn2)c1.Cl
SNB-19 [1]
  growth at 0.01 µM: 96%
OVCAR-4
  growth at 0.001 µM: 32%
NCI-H322M
  growth at 0.1 µM: 69%
LOX IMVI
  growth at 0.01 µM: 86%
UACC-62 [2]
  growth at 1 µM: 12%
NCI/ADR-RES
  growth at 0.1 µM: 93%
MDA-MB-468 [3]
  growth at 1 µM: -79%
UACC-62 [4]
  growth at 0.1 µM: 82%
NCI-H23 [5]
  growth at 10 µM: -69%
SNB-75 [6]
  growth at 0.001 µM: 57%
UACC-257
  growth at 1 µM: -45%
HCT-116
  GI50: 1.6 µM
  IC50: 1.6 µM
  TGI: 4.71 µM
  CC50: 17.1 µM
SF-295 [7]
  growth at 10 µM: -33%
UACC-62 [8]
  growth at 0.01 µM: 92%
SF-539 [9]
  growth at 0.1 µM: 86%
K562
  growth at 0.1 µM: 69%
M14; Homo sapiens, M14, 48 h
  GI50: 1.83 µM
  TGI: 3.76 µM
  CC50: 7.74 µM
M14; Homo sapiens, M14, 48 h, read-out: IC50
  IC50: 1.83 µM
OVCAR-3
  growth at 0.001 µM: 101%
SF-295 [10]
  growth at 0.1 µM: 57%
UO-31 [11]
  growth at 0.1 µM: 70%
T47D
  growth at 1 µM: -3%
SNB-75 [12]
  growth at 10 µM: -57%
MOLT-4
  GI50: 1.98 µM
  IC50: 1.98 µM
  TGI: > 100 µM
  CC50: > 100 µM
SNB-19 [13]
  growth at 1 µM: 29%
TK-10
  growth at 0.01 µM: 102%
UO-31 [14]
  growth at 10 µM: -75%
SF-539 [15]
  growth at 0.001 µM: 97%
SK-MEL-2
  GI50: 5.65 µM
  IC50: 5.65 µM
  TGI: 19.8 µM
  CC50: 52.4 µM
MDA-MB-468 [16]
  growth at 0.1 µM: 47%
NCI-H23 [17]
  growth at 0.01 µM: 92%
OVCAR-8
  growth at 0.01 µM: 96%
HOP-62
  growth at 1 µM: 27%
BT-549
  growth at 0.01 µM: 91%

## CC(=O)c1ccccc1-c1ccc(-c2ccnc(NC(=O)Nc3cc(N4CCOCC4)cc(C(F)(F)F)c3)n2)cn1
SNB-19 [1]
  growth at 0.01 µM: 98%
OVCAR-4
  growth at 0.001 µM: 110%
NCI-H322M
  growth at 0.1 µM: 99%
LOX IMVI
  growth at 0.01 µM: 106%
UACC-62 [2]
  growth at 1 µM: 73%
NCI/ADR-RES
  growth at 0.1 µM: 75%
MDA-MB-468 [3]
  growth at 1 µM: 109%
UACC-62 [4]
  growth at 0.1 µM: 90%
NCI-H23 [5]
  growth at 10 µM: 60%
SNB-75 [6]
  growth at 0.001 µM: 88%
UACC-257
  growth at 1 µM: 66%
HCT-116
  GI50: > 100 µM
  IC50: > 100 µM
  TGI: > 100 µM
  CC50: > 100 µM
SF-295 [7]
  growth at 10 µM: 48%
UACC-62 [8]
  growth at 0.01 µM: 94%
SF-539 [9]
  growth at 0.1 µM: 88%
K562
  growth at 0.1 µM: 69%
M14; Homo sapiens, M14, 48 h
  TGI: > 100 µM
  CC50: > 100 µM
M14; m14
  IC50: Not Active
OVCAR-3
  growth at 0.001 µM: 107%
SF-295 [10]
  growth at 0.1 µM: 88%
UO-31 [11]
  growth at 0.1 µM: 80%
T47D
  growth at 1 µM: 60%
SNB-75 [12]
  growth at 10 µM: -45%
MOLT-4
  GI50: > 100 µM
  IC50: > 100 µM
  TGI: > 100 µM
  CC50: > 100 µM
SNB-19 [13]
  growth at 1 µM: 85%
TK-10
  growth at 0.01 µM: 117%
UO-31 [14]
  growth at 10 µM: 86%
SF-539 [15]
  growth at 0.001 µM: 97%
SK-MEL-2
  GI50: > 100 µM
  IC50: 15.9 µM
  TGI: 75.5 µM
  CC50: > 100 µM
MDA-MB-468 [16]
  growth at 0.1 µM: 103%
NCI-H23 [17]
  growth at 0.01 µM: 99%
OVCAR-8
  growth at 0.01 µM: 93%
HOP-62
  growth at 1 µM: 21%
BT-549
  growth at 0.01 µM: 91%
